Our source for the EC50 and Apoptosis values is PMC7114156 (Antiviral Research, 2009).

Experiment [1] deals with adenovirus type 5. Put plainly: Adenovirus assay: adenovirus-5 replication in HFF cells, viral DNA by qPCR. In kind it is cell-based. The note with it: read-out: EC50, adenovirus replication; data not shown. A general note: Real-time PCR tracks product formation cycle by cycle.
Experiment [2] has as its system IM9 cells. Description: Growth of IM9 cell line. As to conditions: read-out: EC50, growth of IM9 cells; data not shown. In kind it is cell-based, human.
Experiment [3] relates to MT4 cells. Put plainly: Growth of MT4 cell line. In kind it is cell-based, human. The note with it: read-out: EC50, growth of MT4 cells; data not shown.
The test system of experiment [4] is episomal HPV-16 DNA. Put plainly: Hybrid capture assay for HPV16 DNA in W12-20850 cells. In kind it is cell-based. As to conditions: read-out: EC50, reduction of HPV DNA; W12 cells; data not shown. Put shortly: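 W12-20850 cells seeded at 7.5 × 10^3/well onto compound (100 to 0.001 μM), 4 days at 37 °C, 5% CO2. MTS growth read, then same cells lysed in 0.2N NaOH/1% Igepal. Episomal HPV-16 DNA measured by hybrid capture: 90 °C 6.5 min, 42 °C overnight, anti-digoxigenin HRP, chemiluminescence. HPV DNA/MTS ratio expressed as % of untreated control. Fit to modified Hill equation.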

Experiment [5] deals with W12-20850 cells. Description: Growth of W12-20850 cells, MTS. The note with it: read-out: EC50, inhibition of growth of W12 cells; data not shown. In kind it is cell-based, human. The method in brief:
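For the time course, test compound was added at time zero to cells growing in 96-well plates. Growth was followed as rate of MTS reduction over 3 days from day zero, with untreated controls alongside.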

Experiment [6] relates to IM9 cells. Put plainly: Apoptosis assay. The class given is cell-based, human. As to conditions: IM9, 20 h exposure. Put shortly: (§1)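 Apoptosis read as cytoplasmic histone-associated DNA fragments with a Cell Death Detection ELISA kit. Exposure was 20 h for IM9 and MT4 and 40 h for W12 and U937. A405 was read kinetically at 30 °C, and the rate per hour came from linear regression of the linear portion. A Fas-activating antibody was the positive control.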

For experiment [7], the system named is MT4 cells. Put plainly: Apoptosis assay. The class given is cell-based, human. As to conditions: MT4, 20 h exposure. The method in brief: as §1
Experiment [8] has as its system W12 cells. Description: Apoptosis assay. In kind it is cell-based, human. As to conditions: W12, 40 h exposure. Put shortly:
as §1

The test system of experiment [9] is U937 cells. Put plainly: Apoptosis assay. In kind it is cell-based, human. The note with it: U937, 40 h exposure. The method in brief:
as §1

The term EC50 denotes the concentration at which the effect is half-maximal. As for `O=C(N[C@H]1CCCc2c1[nH]c1ccc(Cl)cc21)c1ccccn1` [GSK984], the EC50 is greater than 10 µM in [1]; 13 µM in experiment [2]; 35 µM in experiment [3]; 6.9 ± 0.68 µM in [4]; 17 ± 3.6 µM in experiment [5]. In addition, the Apoptosis result in experiment [6], in experiment [7], in experiment [8] and in experiment [9] was “did not induce apoptosis” each time.
